Test results as given in ChEMBL document CHEMBL1128299, “Electrophilic N-benzylnaltrindoles as delta opioid receptor-selective antagonists” (J Med Chem, 1995).

What was measured:
[1] = target: T1, Opioid receptors; delta & kappa (Homo sapiens) (UniProt P41145+P41143); assay: Selectivity ratio as the ratio of IC50 ratio of delta receptor to that of kappa receptor.; format: functional
Procedure, shortened: (§1)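 Each selectivity value is the delta IC50 ratio from mouse vas deferens (DADLE, 100 nM antagonist, 30 min) divided by the kappa (ethylketazocine) or mu (morphine) IC50 ratio from guinea pig ileum. A value of 1 was used wherever an IC50 ratio was below 1.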

[2] = target: T2, Opioid receptors; mu & delta (Homo sapiens) (UniProt P41143+P35372); assay: Selectivity ratio as the ratio of IC50 ratio of delta receptor to that of mu receptor.; format: functional; procedure, shortened: as §1
T2 sequence (P35372 whole entry, looked up): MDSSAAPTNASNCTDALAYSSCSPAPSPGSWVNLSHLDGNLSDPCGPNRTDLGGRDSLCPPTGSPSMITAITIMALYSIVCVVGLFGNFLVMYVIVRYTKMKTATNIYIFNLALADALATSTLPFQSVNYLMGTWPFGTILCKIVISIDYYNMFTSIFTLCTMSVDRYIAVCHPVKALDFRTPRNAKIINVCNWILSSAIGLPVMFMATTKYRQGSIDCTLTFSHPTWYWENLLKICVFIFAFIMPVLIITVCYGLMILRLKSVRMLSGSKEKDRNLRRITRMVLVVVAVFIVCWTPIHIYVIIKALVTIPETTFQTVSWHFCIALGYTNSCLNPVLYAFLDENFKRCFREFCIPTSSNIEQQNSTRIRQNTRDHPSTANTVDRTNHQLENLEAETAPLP
T2 sequence (P41143 whole entry, looked up): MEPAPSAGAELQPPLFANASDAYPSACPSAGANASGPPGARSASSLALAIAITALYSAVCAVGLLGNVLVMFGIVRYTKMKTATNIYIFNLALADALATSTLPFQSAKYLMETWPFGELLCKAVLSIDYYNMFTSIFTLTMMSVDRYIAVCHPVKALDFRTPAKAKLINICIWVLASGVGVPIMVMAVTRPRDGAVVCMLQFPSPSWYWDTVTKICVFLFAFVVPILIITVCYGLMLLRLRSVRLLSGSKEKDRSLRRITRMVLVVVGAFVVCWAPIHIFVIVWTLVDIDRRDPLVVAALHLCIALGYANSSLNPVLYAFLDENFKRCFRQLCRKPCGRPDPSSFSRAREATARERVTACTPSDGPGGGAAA

[3] = target: Delta-type opioid receptor (Mus musculus) (UniProt P32300); assay: Antagonistic activity against opioid delta receptor in mouse vas deferens after 30 min incubation. Preparation was washed (5x) with buffer after incubation with antagonist.; format: functional, tissue-based
Sequence of Delta-type opioid receptor (Mus musculus) (P32300 whole entry): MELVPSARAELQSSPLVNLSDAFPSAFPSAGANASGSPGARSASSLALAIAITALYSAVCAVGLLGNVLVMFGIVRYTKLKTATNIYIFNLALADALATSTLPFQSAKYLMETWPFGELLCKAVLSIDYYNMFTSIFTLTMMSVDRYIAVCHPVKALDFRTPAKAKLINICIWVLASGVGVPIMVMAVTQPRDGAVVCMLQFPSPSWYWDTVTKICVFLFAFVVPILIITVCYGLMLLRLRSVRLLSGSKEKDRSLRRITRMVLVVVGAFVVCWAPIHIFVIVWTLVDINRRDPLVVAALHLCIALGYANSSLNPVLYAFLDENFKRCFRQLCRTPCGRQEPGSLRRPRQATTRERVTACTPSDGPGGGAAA
Procedure, shortened: (§2)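 Electrically stimulated mouse vas deferens with DADLE as the delta agonist. Antagonist at 100 nM was incubated for the stated time (10, 30 or 60 min). The preparation was then washed 5 times with buffer before agonist IC50 was measured. Result is the IC50 ratio, agonist IC50 with antagonist over control IC50.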

[4] = target: Kappa-type opioid receptor (Cavia porcellus) (UniProt P41144); assay: Antagonistic activity against Opioid receptor kappa 1 in guinea pig ileum assay; format: functional, tissue-based
Sequence of Kappa-type opioid receptor (Cavia porcellus) (P41144 whole entry): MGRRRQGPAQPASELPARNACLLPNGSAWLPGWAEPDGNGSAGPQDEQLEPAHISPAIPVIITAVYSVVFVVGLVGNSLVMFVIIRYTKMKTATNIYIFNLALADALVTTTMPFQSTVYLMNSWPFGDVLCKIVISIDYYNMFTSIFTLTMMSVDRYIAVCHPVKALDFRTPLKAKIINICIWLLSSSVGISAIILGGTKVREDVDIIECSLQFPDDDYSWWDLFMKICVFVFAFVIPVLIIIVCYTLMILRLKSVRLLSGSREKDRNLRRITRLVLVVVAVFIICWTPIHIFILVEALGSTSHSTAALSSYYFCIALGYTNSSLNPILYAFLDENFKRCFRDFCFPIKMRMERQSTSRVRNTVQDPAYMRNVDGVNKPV
Procedure, shortened: (§3)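 Electrically stimulated guinea pig ileum. Antagonist present at 100 nM during a 30 min incubation. Agonists were morphine (mu) and ethylketazocine (kappa). Antagonism was expressed as IC50 ratio: agonist IC50 with antagonist divided by control IC50.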

[5] = target: Delta-type opioid receptor (Mus musculus) (UniProt P32300); assay: Antagonistic activity against opioid delta receptor in mouse vas deferens after 30 min. IC50 ratio determined without washing (prewash).; format: functional
Procedure, shortened: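 Electrically stimulated mouse vas deferens with DADLE as the delta agonist. Antagonist at 100 nM was incubated for 30 min. Agonist IC50 was measured directly without washing. Result is the IC50 ratio versus control agonist IC50.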

[6] = target: Mu-type opioid receptor (Cavia porcellus) (UniProt P97266); assay: Antagonistic activity against Opioid receptor mu 1 in guinea pig ileum assay; format: functional, tissue-based; procedure, shortened: as §3
Sequence of Mu-type opioid receptor (Cavia porcellus) (P97266 whole entry): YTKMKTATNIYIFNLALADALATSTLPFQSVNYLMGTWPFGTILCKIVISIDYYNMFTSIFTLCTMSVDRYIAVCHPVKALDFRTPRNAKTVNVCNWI

Mus musculus [7] = assay: Tested in vivo for antagonistic activity against antinociceptive effect of icv-administered DPDPE in mice at 24 hr; format: functional
Procedure, shortened: (§4)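 Mice were pretreated icv with antagonist at 5 nmol. Antinociception from icv DPDPE (delta1) or DSLET (delta2) was measured 1.5 or 24 h later. ED50 ratio is pretreated ED50 over control ED50. Selectivity is the DSLET ED50 ratio divided by the DPDPE ED50 ratio.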

Mus musculus [8] = assay: Tested in vivo for antagonistic activity against antinociceptive effect of icv-administered DPDPE in mice at 1.5 hr; format: functional; procedure, shortened: as §4
Mus musculus [9] = assay: Tested in vivo for antagonistic activity against antinociceptive effect of icv-administered DSLET in mice at 24 hr; format: functional; procedure, shortened: as §4
[10] = target: Delta-type opioid receptor (Homo sapiens) (UniProt P41143); assay: Selectivity ratio as ratio of ED50 value against delta-2 receptor to that delta-1 receptor after hours of administration,; format: functional, organism-based; procedure, shortened: as §4
Sequence of Delta-type opioid receptor (Homo sapiens) (P41143 whole entry): as the sequence (P41143 whole entry, looked up) above

Mus musculus [11] = assay: Tested in vivo for antagonistic activity against antinociceptive effect of icv-administered DSLET in mice at 1.5 hr; format: functional; procedure, shortened: as §4
[12] = target: Delta-type opioid receptor (Homo sapiens) (UniProt P41143); assay: Selectivity ratio as ratio of ED50 value against delta-2 receptor to that delta-1 receptor after 1.5 administration.; format: functional, organism-based; procedure, shortened: as §4
[13] = target: Delta-type opioid receptor (Mus musculus) (UniProt P32300); assay: Antagonistic activity against opioid delta receptor in mouse vas deferens after 10 minutes. Preparation was washed (5x) with buffer after incubation with antagonist.; format: functional, tissue-based; procedure, shortened: as §2
Mu-type opioid receptor = Mu-type opioid receptor (Cavia porcellus, UniProt P97266); assay: Tested for binding affinity against mu opioid receptor using [3H]DAMGO as a radioligand in the guinea pig brain membranes.; format: cell membranes
Sequence of Mu-type opioid receptor (P97266 whole entry): as the sequence (P97266 whole entry) above
Procedure, shortened: (§5)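 Radioligand competition in guinea pig brain membranes. Kappa sites were labelled with [3H]U69593 and mu sites with [3H]DAMGO. Delta1 sites used [3H]DPDPE and delta2 sites used [3H]DSLET, both in the presence of 100 nM unlabelled DAMGO. Results are reported as Ki.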

[14] = target: T1, Opioid receptors; delta & kappa (Homo sapiens); assay: Selectivity ratio as ratio of Ki value towards kappa receptor to that of delta-1 receptor.; format: protein assay
[15] = target: T2, Opioid receptors; mu & delta (Homo sapiens); assay: Selectivity ratio as ratio of Ki value towards mu receptor to that of delta-1 receptor.; format: protein assay
[16] = target: Kappa-type opioid receptor (Cavia porcellus, UniProt P41144); assay: Tested for binding affinity against Opioid receptor kappa 1 using [3H]U-69593 as a radioligand in the guinea pig brain membranes.; format: cell membranes; procedure, shortened: as §5
Sequence of Kappa-type opioid receptor (P41144 whole entry): as the sequence (P41144 whole entry) above

[17] = target: Delta-type opioid receptor (Mus musculus) (UniProt P32300); assay: Tested […] for antagonistic activity against opioid delta receptor in mice at incubation time of 60 minutes. Preparation was washed (5x) with buffer after incubation with antagonist.; format: functional

T1 sequence (P41143 whole entry, looked up): as the sequence (P41143 whole entry, looked up) above
T1 sequence (P41145 whole entry, looked up): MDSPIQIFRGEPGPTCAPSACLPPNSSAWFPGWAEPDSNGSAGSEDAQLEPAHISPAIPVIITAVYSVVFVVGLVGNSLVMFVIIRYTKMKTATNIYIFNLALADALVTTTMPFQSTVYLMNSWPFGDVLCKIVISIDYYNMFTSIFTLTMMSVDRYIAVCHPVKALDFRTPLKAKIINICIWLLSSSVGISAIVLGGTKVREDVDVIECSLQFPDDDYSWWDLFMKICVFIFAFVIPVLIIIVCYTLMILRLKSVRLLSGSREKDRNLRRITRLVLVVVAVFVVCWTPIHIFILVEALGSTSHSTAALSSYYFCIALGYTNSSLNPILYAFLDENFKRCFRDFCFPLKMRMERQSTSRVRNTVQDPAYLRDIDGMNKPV

Row | Structure (SMILES) | Selectivity [1] | Selectivity [2] | IC50 ratio [3] | IC50 ratio [4] | IC50 ratio [5] | IC50 ratio [6] | ED50 ratio (Mus musculus [7]) | ED50 ratio (Mus musculus [8]) | ED50 ratio (Mus musculus [9]) | Selectivity [10] | ED50 ratio (Mus musculus [11]) | Selectivity [12] | IC50 ratio [13] | Ki (Mu-type opioid receptor) | Selectivity [14] | Selectivity [15] | Ki [16] | IC50 ratio [17]
1 | CC(=O)Nc1ccccc1Cn1c2c(c3ccccc31)C[C@@]1(O)C3Cc4ccc(O)c5c4C1(CCN3CC1CC1)[C@H]2O5 (some centres not stated) | 42 | 29 | 10 | 1.3 | 54 | 1.9 |  |  |  |  |  |  |  |  |  |  |  | 
2 | Oc1ccc2c3c1O[C@H]1c4c(c5ccccc5n4Cc4ccccc4)C[C@@]4(O)C(C2)N(CC2CC2)CCC314 (some centres not stated) | 208 | 131 |  | 0.4 | 208 | 1.6 | 1.5 | 1 | 11.1 | 7.4 | 3.2 | 3.2 |  |  |  |  |  | 
3 | O=C(CI)Nc1ccccc1Cn1c2c(c3ccccc31)C[C@@]1(O)C3Cc4ccc(O)c5c4C1(CCN3CC1CC1)[C@H]2O5 (some centres not stated) | 51 | 51 | 25.5 | 0.5 | 50.7 | 0.7 |  |  |  |  |  |  | 51.2 |  |  |  |  | 
4 | Oc1ccc2c3c1O[C@H]1c4c(c5ccccc5n4Cc4ccc(N=C=S)cc4)C[C@@]4(O)C(C2)N(CC2CC2)CCC314 (some centres not stated) | 18 | 25 | 20 | 0.6 | 18 | 1.3 | 2.5 | 1.1 | 4.2 | 1.7 | 3.8 | 3.5 | 6.7 | 289 nM | 46 | 55 | 245 nM | 
5 | Oc1ccc2c3c1O[C@H]1c4c(c5ccccc5n4Cc4ccccc4N=C=S)C[C@@]4(O)C(C2)N(CC2CC2)CCC314 (some centres not stated) | 45 | 57 | 39 | 1.3 | 57 | 0.6 | 19.4 | 1.1 | 8.8 | 0.5 | 1.4 | 1.3 | 23 | 151 nM | 308 | 76 | 615 nM | 216
6 | CC(=O)Nc1ccc(Cn2c3c(c4ccccc42)C[C@@]2(O)C4Cc5ccc(O)c6c5C2(CCN4CC2CC2)[C@H]3O6)cc1 (some centres not stated) | 31 | 31 | 3.1 | 0.2 | 31 | 0.9 |  |  |  |  |  |  | 1.6 |  |  |  |  | 7.1
7 | Oc1ccc2c3c1O[C@H]1c4c(c5ccccc5n4Cc4cccc(N=C=S)c4)C[C@@]4(O)C(C2)N(CC2CC2)CCC314 (some centres not stated) |  |  |  | 1.2 |  | 0.8 | 3.5 | 1.1 | 4.1 | 1.2 | 1.9 | 1.7 |  | 66.2 nM | 5 | 16 | 104 nM | 
8 | O=C(CBr)Nc1ccccc1Cn1c2c(c3ccccc31)C[C@@]1(O)C3Cc4ccc(O)c5c4C1(CCN3CC1CC1)[C@H]2O5 (some centres not stated) | 33 | 21 | 13 | 1.1 | 35 | 1.7 |  |  |  |  |  |  |  |  |  |  |  | 
9 | O=C(CBr)Nc1ccc(Cn2c3c(c4ccccc42)C[C@@]2(O)C4Cc5ccc(O)c6c5C2(CCN4CC2CC2)[C@H]3O6)cc1 (some centres not stated) | 30 | 30 | 12 | 0.9 | 30 | 0.7 |  |  |  |  |  |  | 3.6 |  |  |  |  | 1.4
10 | CC(=O)Nc1cccc(Cn2c3c(c4ccccc42)C[C@@]2(O)C4Cc5ccc(O)c6c5C2(CCN4CC2CC2)[C@H]3O6)c1 (some centres not stated) | 31 | 31 | 18 | 0.9 | 33 | 5.3 |  |  |  |  |  |  | 16 |  |  |  |  | 
11 | O=C(CBr)Nc1cccc(Cn2c3c(c4ccccc42)C[C@@]2(O)C4Cc5ccc(O)c6c5C2(CCN4CC2CC2)[C@H]3O6)c1 (some centres not stated) | 511 | 135 | 51 | 0.9 | 511 | 3.8 | 2.8 | 1 | 6.9 | 2.5 | 2.4 | 2.4 | 44 | 15.3 nM | 463 | 805 | 8.8 nM | 
